Test results as given in ChEMBL document CHEMBL1817593, “C5'-Alkyl Substitution Effects on Digitoxigenin α-l-Glycoside Cancer Cytotoxicity” (ACS Med Chem Lett, 2011).

Legend:
NCI-H460 [1] = assay: Induction of apoptosis in human NCI-H460 cells in serum free medium at 50 nM after 12 hrs by Hoechst 33342/propidium iodide staining based fluorescence microscopy; format: functional
Procedure, shortened: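 NCI-H460 cells exposed to a single 50 nM concentration for 12 h. Cells stained with Hoechst 33342 and propidium iodide. Blue cells with condensed or fragmented nuclei were scored as apoptotic and red, ruptured cells as necrotic. Result given as % apoptotic cell death; N = 6, one-way ANOVA.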

NCI-H460 [2] = assay: Cytotoxicity against human NCI-H460 cells assessed as cell death in serum free medium at 10 nM after 12 hrs by Hoechst 33342/propidium iodide staining based fluorescence microscopy; format: functional
Procedure, shortened: (§1)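 NCI-H460 human lung cancer cells exposed 12 h to 10 nM–10 μM drug, including a 50 nM single-concentration test. Nuclei were stained with Hoechst 33342 and necrotic cells with propidium iodide. Apoptotic cells were scored by condensed or fragmented blue nuclei and necrotic cells by red PI staining. Total cell death (apoptosis plus necrosis) was recorded; N = 6.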

NCI-H460 [3] = assay: Cytotoxicity against human NCI-H460 cells assessed as cell death in serum free medium at 25 nM after 12 hrs by Hoechst 33342/propidium iodide staining based fluorescence microscopy; format: functional; procedure, shortened: as §1
NCI-H460 [4] = assay: Cytotoxicity against human NCI-H460 cells assessed as cell death in serum free medium at 50 nM after 12 hrs by Hoechst 33342/propidium iodide staining based fluorescence microscopy; format: functional; procedure, shortened: as §1
NCI-H460 [5] = assay: Cytotoxicity against human NCI-H460 cells assessed as cell death in serum free medium at 75 nM after 12 hrs by Hoechst 33342/propidium iodide staining based fluorescence microscopy; format: functional; procedure, shortened: as §1
NCI-H460 [6] = assay: Cytotoxicity against human NCI-H460 cells assessed as cell death in serum free medium at 100 nM after 12 hrs by Hoechst 33342/propidium iodide staining based fluorescence microscopy; format: functional; procedure, shortened: as §1
NCI-H460 [7] = assay: Cytotoxicity against human NCI-H460 cells assessed as cell death in serum free medium at 250 nM after 12 hrs by Hoechst 33342/propidium iodide staining based fluorescence microscopy; format: functional; procedure, shortened: as §1
NCI-H460 [8] = assay: Cytotoxicity against human NCI-H460 cells assessed as cell death in serum free medium at 500 nM after 12 hrs by Hoechst 33342/propidium iodide staining based fluorescence microscopy; format: functional; procedure, shortened: as §1
NCI-H460 [9] = assay: Cytotoxicity against human NCI-H460 cells assessed as cell death in serum free medium at 1000 nM after 12 hrs by Hoechst 33342/propidium iodide staining based fluorescence microscopy; format: functional; procedure, shortened: as §1
NCI-H460 [10] = assay: Cytotoxicity against human NCI-H460 cells assessed as cell death in serum free medium at 10000 nM after 12 hrs by Hoechst 33342/propidium iodide staining based fluorescence microscopy; format: functional; procedure, shortened: as §1
NCI-H460 [11] = assay: Induction of apoptosis in human NCI-H460 cells in serum free medium after 12 hrs by Hoechst 33342/propidium iodide staining based fluorescence microscopy; format: functional, cell-based; details: for IC50: NCI-H460, 12 h
Procedure, shortened: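 NCI-H460 cells treated for 12 h at 10 nM to 10 μM. Total cell death (apoptosis plus necrosis) scored by Hoechst 33342/propidium iodide staining, with N = 6 and two-way ANOVA. IC50 obtained by nonlinear regression. Table values are the mean of three independent experiments with duplicate determinations.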

NCI-H460 [12] = assay: Cytotoxicity against human NCI-H460 cells assessed as cell viability at 1 nM after 48 hrs by MTT assay; format: functional; details: NCI-H460, 48 h, read-out: Activity
Procedure, shortened: (§2)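 Viability of NCI-H460 cells was measured by MTT (mitochondrial enzymatic activity) after 48 h exposure, within a dose series spanning 1 nM–10 μM. N = 9, analysed by two-way ANOVA.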

NCI-H460 [13] = assay: Cytotoxicity against human NCI-H460 cells assessed as cell viability at 10 nM after 48 hrs by MTT assay; format: functional; details: NCI-H460, 48 h, read-out: Activity; procedure, shortened: as §2
NCI-H460 [14] = assay: Cytotoxicity against human NCI-H460 cells assessed as cell viability at 25 nM after 48 hrs by MTT assay; format: functional; details: NCI-H460, 48 h, read-out: Activity; procedure, shortened: as §2
NCI-H460 [15] = assay: Cytotoxicity against human NCI-H460 cells assessed as cell viability at 50 nM after 48 hrs by MTT assay; format: functional; details: NCI-H460, 48 h, read-out: Activity; procedure, shortened: as §2
NCI-H460 [16] = assay: Cytotoxicity against human NCI-H460 cells assessed as cell viability at 100 nM after 48 hrs by MTT assay; format: functional; details: NCI-H460, 48 h, read-out: Activity; procedure, shortened: as §2
NCI-H460 [17] = assay: Cytotoxicity against human NCI-H460 cells assessed as cell viability at 500 nM after 48 hrs by MTT assay; format: functional; details: NCI-H460, 48 h, read-out: Activity; procedure, shortened: as §2
NCI-H460 [18] = assay: Cytotoxicity against human NCI-H460 cells assessed as cell viability at 1000 nM after 48 hrs by MTT assay; format: functional; details: NCI-H460, 48 h, read-out: Activity; procedure, shortened: as §2
NCI-H460 [19] = assay: Cytotoxicity against human NCI-H460 cells assessed as cell viability after 48 hrs by MTT assay; format: functional; details: NCI-H460, 48 h
Procedure, shortened: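 NCI-H460 cells were exposed to drug for 48 h, and viability was read by MTT as mitochondrial enzymatic activity. GI50 was derived from dose-response curves (1 nM–10 μM). Values are from three independent experiments with duplicate determinations, given with standard error of the mean.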

NCI-H460 [20] = assay: Growth inhibition of human NCI-H460 cells after 48 hrs by MTT assay; format: functional
Procedure, shortened: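 NCI-H460 viability measured by MTT (mitochondrial enzymatic activity) after 48 h exposure at 1 nM to 10 μM. GI50 derived from dose-response curves, with N = 9 and two-way ANOVA. Values are the mean of three independent experiments with duplicate determinations.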

NCI-H460 [21] = assay: Ratio of digitoxin IC50 to compound IC50 for human NCI-H460 cells after 12 hrs by Hoechst 33342/propidium iodide staining based fluorescence microscopy; format: functional

| Structure (SMILES) | Activity (NCI-H460 [1]) | Activity (NCI-H460 [2]) | Activity (NCI-H460 [3]) | Activity (NCI-H460 [4]) | Activity (NCI-H460 [5]) | Activity (NCI-H460 [6]) | Activity (NCI-H460 [7]) | Activity (NCI-H460 [8]) | Activity (NCI-H460 [9]) | Activity (NCI-H460 [10]) | Activity (NCI-H460 [11]) | IC50 (NCI-H460 [11]) | viability at 0.001 µM (NCI-H460 [12]) | viability at 0.01 µM (NCI-H460 [13]) | viability at 0.025 µM (NCI-H460 [14]) | viability at 0.05 µM (NCI-H460 [15]) | viability at 0.1 µM (NCI-H460 [16]) | viability at 0.5 µM (NCI-H460 [17]) | viability at 1 µM (NCI-H460 [18]) | GI50 (NCI-H460 [19]) | other results |
| --- | --- | --- | --- | --- | --- | --- | --- | --- | --- | --- | --- | --- | --- | --- | --- | --- | --- | --- | --- | --- | --- |
| CCC[C@@H]1O[C@@H](O[C@H]2CC[C@@]3(C)[C@H](CC[C@@H]4[C@@H]3CC[C@]3(C)[C@@H](C5=CC(=O)OC5)CC[C@]43O)C2)[C@H](O)[C@H](O)[C@H]1O | 15.692% | 15.86% | 20.15% | 23.16% | 34.1% | 52.06% | 84.94% | 100% | 100% | 100% | Dose-dependent effect | 116 nM | 81.4% | 39.3% | 16.1% | 9.27% | 7.06% | 5.87% | 5.81% | 4.88 nM | GI50 (NCI-H460 [20]): Dose-dependent effect; GI50 (NCI-H460 [20]; NCI-H460, 48 h): 5 nM |
| CC[C@@H]1O[C@@H](O[C@H]2CC[C@@]3(C)[C@H](CC[C@@H]4[C@@H]3CC[C@]3(C)[C@@H](C5=CC(=O)OC5)CC[C@]43O)C2)[C@H](O)[C@H](O)[C@H]1O | 30.625% | 15.02% | 24.93% | 42.16% | 71.83% | 80.15% | 98.51% | 100% | 100% | 100% | Dose-dependent effect | 56.9 nM | 73.2% | 20% | 10.3% | 8.28% | 6.64% | 6.13% | 5.71% | 2.14 nM | GI50 (NCI-H460 [20]): Dose-dependent effect; GI50 (NCI-H460 [20]; NCI-H460, 48 h): 2 nM |
| CC[C@@H]1O[C@@H](O[C@H]2CC[C@@]3(C)[C@H](CC[C@@H]4[C@@H]3CC[C@]3(C)[C@@H](C5=CC(=O)OC5)CC[C@]43O)C2)CC[C@H]1O | 18.75% | 13.46% | 19.43% | 22.56% | 39.69% | 69.05% | 87.87% | 99.58% | 100% | 100% | Dose-dependent effect | 87.3 nM | 73.3% | 20.6% | 9.23% | 8.21% | 6.81% | 5.41% | 4.5% | 2.19 nM | GI50 (NCI-H460 [20]): Dose-dependent effect; GI50 (NCI-H460 [20]; NCI-H460, 48 h): 2 nM |
| CC(C)C[C@@H]1O[C@@H](O[C@H]2CC[C@@]3(C)[C@H](CC[C@@H]4[C@@H]3CC[C@]3(C)[C@@H](C5=CC(=O)OC5)CC[C@]43O)C2)[C@H](O)[C@H](O)[C@H]1O | 9.9487% | 12.15% | 14.36% | 17.66% | 24.5% | 36.73% | 68.62% | 100% | 100% | 100% | Dose-dependent effect | 167 nM | 82.4% | 57.7% | 40.6% | 26.1% | 12.4% | 6.69% | 5.9% | 13.4 nM | GI50 (NCI-H460 [20]): Dose-dependent effect; GI50 (NCI-H460 [20]; NCI-H460, 48 h): 13 nM |
| CC(C)[C@@H]1O[C@@H](O[C@H]2CC[C@@]3(C)[C@H](CC[C@@H]4[C@@H]3CC[C@]3(C)[C@@H](C5=CC(=O)OC5)CC[C@]43O)C2)[C@H](O)[C@H](O)[C@H]1O | 15.425% | 12.81% | 19.33% | 24.42% | 37.08% | 45.94% | 73.97% | 100% | 100% | 100% | Dose-dependent effect | 130 nM | 77.4% | 47.3% | 35% | 22.8% | 9.88% | 6.11% | 5.76% | 6.32 nM | GI50 (NCI-H460 [20]): Dose-dependent effect; GI50 (NCI-H460 [20]; NCI-H460, 48 h): 6 nM |
| C[C@@H]1O[C@@H](O[C@H]2CC[C@@]3(C)[C@H](CC[C@@H]4[C@@H]3CC[C@]3(C)[C@@H](C5=CC(=O)OC5)CC[C@]43O)C2)[C@H](O)[C@H](O)[C@H]1O | 41.603% | 16.47% | 24.53% | 48.79% | 78.16% | 89.5% | 100% | 100% | 100% | 100% | Dose-dependent effect | 51.7 nM | 77.8% | 11.8% | 8.72% | 7.16% | 6.11% | 5.81% | 5.46% | 2.1 nM | Ratio IC50 (NCI-H460 [21]): 4; GI50 (NCI-H460 [20]): Dose-dependent effect; GI50 (NCI-H460 [20]; NCI-H460, 48 h): 2 nM |
